Experimental findings from the RNAGym collection of RNA variant scans (doi:10.1126/science.aae0568) are described below.

Fewer inactive variants are shown than the library holds.

To fix the notation:
B1: tRNA (parent)
chain: GUUCCGUUGGCGUAAUGGUAACGCGUCUCCCUCCUAAGGAGAAGACUGCGGGUUCGAGUCCCGUACGGAACG

The variants in the data set derive from B1. The data set is described as follows: yeast fitness relative to wild type (ratio to wild type); higher = fitter; tRNA-Arg(CCU), competitive growth, 37 C, YPD. A digest of the protocol:
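For this measurement, the tRNA-Arg(CCU) gene was varied by chemical synthesis at a 3% per-site mutation rate across 69 sites, and each variant was placed at the native genomic locus in Saccharomyces cerevisiae. The pooled strains went through a 24-hour competition in YPD at 37°C in six parallel replicates, with amplicons from start and end populations read by 100-nucleotide paired-end sequencing. Darwinian fitness relative to wild type followed from the change in each genotype's frequency. Genotypes needed ≥ 100 starting reads, and estimates < 0.5 were set to 0.5.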
With GUUCCGUUGGCGUCAUGGUAACGUGUCUCCGUCCUUAGGAGAAGACUGCGGGUUCGAGUCCCGUACGGAACG [A14C C24U C31G A36U], the yeast fitness was 0.664.
Under GUUCCGUUGGCGAAAUGGUAACGCGUCUCCCUCCUAAGGAGAAGACUGCGGGUUCGUGUCCCGUACGGAACG [U13A A57U] stands 0.681; under GUUCCGUUGGCGUAAUGGUGACGCGUCUCCCUCCUAACGCGAAGACUGCGGGUUCGAGUCCCGUACGGAACG [A20G G38C A40C], 0.662; under GUUCCGUUGGCGUUAUGGCAACGCGUCUCCCUCCUAAGGAGAAGACUGCGGGUUCGAGUCCCGUUCGGAACG [A14U U19C A65U], at most 0.5.
The same measure for GUUCCGUUGGCGUAAUGGUAACGCGUCUCCUUCCUAACGAGAAGACUGCGGCUUCGAGUCCCGUACGGAACG [C31U G38C G52C]: at most 0.5; for GUUCAGUAGGCGUAAUGGUAACGCGUCUCCCUCCUAAGGAGAAGAGUGCGGGUUCGAGUCCCGUACGGAACG [C5A U8A C46G]: at most 0.5.
Regarding GUCCCGUUGGCGUAAUGGUAACGCGUUUCCCUCCUAAGGAGAAGACUGCGGGUUCGAGUCCCGUACGGAACG [U3C C27U], the yeast fitness came out at 0.941.
In the case of GUCCCGUUGGCGUAAUGGUAACGCGUCUCCCUCCUAAGGAGAAGACUGCGAGUUCGAGUCCCGUACGGCACG [U3C G51A A69C], the yeast fitness is 0.602.
As to GUUCCGUUGGCGUAAUGGUAACGCGUCUCUGUCCUAUGGAGAAGACUCCGGGUUCGAGUCCCGUACGGAACG [C30U C31G A37U G48C], the yeast fitness is at most 0.5.
For GUUCCGUUGGCGUAAUGGUAACGCGUCUCCGUCCUCAGGAGAAGACUGCAGGUUCGAGUCCUGUACGACACG [C31G A36C G50A C62U G68A A69C], the yeast fitness was at most 0.5.
For GUUCCGUUGGCGUAAUGGUAACGCGUUUCCCUCCUAAGGCGAAGAUUGCGGGUUCGAGUCCCGUACGGAACG [C27U A40C C46U], the yeast fitness is 0.661.
Under GUUCCGUUGGCGUAAUGGUAACGCAUCUGCCUCCUAAGGAGACGACUGCGGGUUCGAGUCACGUACGGUACG [G25A C29G A43C C61A A69U] stands at most 0.5.
Under GUUCCGUUGGCGUAAUGGUAACGCGUCUCCCUCCUAAGCUGAAGACUGCGGGUUCGAGUCCCGUACGGAACG [G39C A40U] stands 0.73.
As to GCUCCGUUGGCGUAAUGGCAACGCGUCUCCCUCCUAAGGAGAAGACUGCGGGUUCGAGACCCGUACGGAACG [U2C U19C U59A], the yeast fitness turned out to be 0.582.
As for GUGCCGUUGGCGCAAUGGUAACGCGUCUCCCUACUAAGGAGUAGACUGUGGGUUAGAGUCCCGUACGGAACG [U3G U13C C33A A42U C49U C55A], the yeast fitness is at most 0.5.
The same measure for GUUCCGUUGGCGUAUUGGUAACGCGUCUACCUCCUAAGGAGAAGACUCCGGGUUCGAGUCCCGUACGGAACG [A15U C29A G48C]: at most 0.5; for GUUCCGUUGGCGUAAUGGUAACGCGUCUUCCUCCUAAGGAGAAGACUGCGGGUUUGAGUCCCGUACGGAACG [C29U C55U]: 0.636.
Under GUUCCGUAGGCGUAAUAGUAACGUGUCUCCCUCCUAAGGAGAAGACUGCGGGUUCGAGUCCCGUACGGAACG [U8A G17A C24U] stands 0.95; under GUUCCGUUGGCGGAAUGGUAACGCGUCGCCCUCCUAAGGAGAAGACUGCGGGUUCGAGUCCCGUACGGAACG [U13G U28G], 0.59.
Under GUUCAGUUGGCGUAAUGGUAACAUGUCUCCCUCCUCAGGAGAAGACUGCGGGUUCGAGUCCCGUACGGAACG [C5A G23A C24U A36C] stands at most 0.5; under GUACCGUUGGCGUAAUGGUGACGCGUCUCCCUCCUAAGGAGAAGACUGCGGGUUGGAGUCUCGUACGGAACG [U3A A20G C55G C61U], at most 0.5; under GUUCCGUUGGCGUAAUGGUAGCGCGUCUCCCUCCUAAGGAGAAGACUGCGGGAUCGUGUCCCGUUCGGAACG [A21G U53A A57U A65U], 0.52.
As to GUUCCGUUGGCAUAAUGGUAACGCGUCUCCCUCCUAAGGAGAAGACUGCGGGUUCGAGUCCCGUACGGAUCG [G12A A70U], the yeast fitness came out at 0.99.
The same measure for GUGCCGUUGGCGUAAUGGUGACGCGUCUCCCUCCUAAGGAGAAGACUGUGGGUUCGAGUCCCGUACGGAACG [U3G A20G C49U]: at most 0.5; for GUUCCGUUGGCGUAAUGGUAACGCGUCUCGCUCCUAAGGACAAGACUGCGGGUUCGUGUCCCGUACGGAACG [C30G G41C A57U]: at most 0.5.
Regarding GUUCCGUUGGCGUAAUGGUAACGGGUCUCCCUCCUAAGGAGAAAACUGCGGGUUCGAGUCCCGUACGGAACG [C24G G44A], the yeast fitness is 0.568.
With GUAUCGUUGGCGAAAUGGUAACGCGUCUCCCUCCUAAGGAGAAGACUGCGAGUUCGAGUCCCGUACGGAACG [U3A C4U U13A G51A], the yeast fitness is at most 0.5.
The same measure for GUUCCGUGGGUGUAACGGUAACGCGUCUCCCUCCUAAGGAGUAGACUGCGGGUUCGAGUCCCGUACGGAACG [U8G C11U U16C A42U]: 0.749.
As for GUUCGGUUGGCGUAAUGGUAACGCGUCUCGCUCCUAAGGAGAAGACUGCGGGUUCGAGUCGCGUACGGAACG [C5G C30G C61G], the yeast fitness was at most 0.5.
With GUUCCGUUGGCGUAGUGGUAACCCGUCUCCCUCCUAUGGAGAAGACUGCGGGUUCGAGUCCCGUUCGGAACG [A15G G23C A37U A65U], the yeast fitness was at most 0.5.
Under GUUCAGUUGGCGUAAUGGUAACGGGUCUCCCUCGUAAGGAGAAGACUGCGGGUUCGAGUCCCGUACGGAACG [C5A C24G C34G] stands at most 0.5; under GAUCCGUUGGCGUAAUGGUGACGCGUCUCCCUCCUAAGGAGAAAACUGCGGGUUCGAGUCCCGUACGGAACG [U2A A20G G44A], 0.531.
Under GUUCCGUUGCCGUAAUGGUAACGCGUUUCCCUCCUCAGGAGAAGACUGCGGGUUCGAGUCUCGUGCGGAACG [G10C C27U A36C C61U A65G] stands at most 0.5; under GUUCCGUUGGCGUAAUGGUAACGCGUCUCACUCCUAAGGAGAUGACUGCGGGUUCGAGUCCCGUAUGGAACG [C30A A43U C66U], 0.75.
Under GUUCCAUUGGUGUAAUGGUAACGCGUCUCCCUCCUAAGGAGAAGACUGCGGGUUCGAGUCCCGUACGGUACG [G6A C11U A69U] stands 0.707; under GUUCCGUUGGCGUAAUGGUAACGCGUUUCCCUCCUACGGAGAAGACUGCGGGUUCCAGUCCCCCACGGAACG [C27U A37C G56C G63C U64C], at most 0.5; under GUUCAGUUGGCGUACUGGUAACGCGUCUACCUCCUAAGGAGCAGGCUGCGGGUUCGAGUCCCGUACGGAACG [C5A A15C C29A A42C A45G], 0.551.
